# ChEMBL document CHEMBL3817756, “Synthesis and Anti-Influenza Activity of Pyridine, Pyridazine, and Pyrimidine C-Nucleosides as Favipiravir (T-705) Analogues” (J Med Chem, 2016)
# Active and inactive are the calls of the source. No cut-off for these calls is given here.
# What was measured:
# [1] = Cytotoxicity against MDCK cells after 10 mins by CellTiter-Glo assay; format: cell-based, Canis lupus familiaris; details: dog
# Procedure, shortened: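 Uninfected cultures run in parallel with the MDCK neuraminidase antiviral assay. CellTiter-Glo reagent added, 10 min at room temperature, luminescence read.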
# [2] = test system: Influenza A virus; assay: Antiviral activity against Influenza A virus A/WSN/33(H1N1) infected in MDCK cells assessed as inhibition of neuraminidase activity using 2'-(4-methylumbelliferyl)-alpha-D-N-acetylneuraminic acid substrate pretreated with cells for 24 hrs followed by viral infection measured after 20 hrs by fluorescence assay; format: functional, organism-based; details: A/WSN/1933(H1N1)
# Procedure, shortened: (§1)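 MDCK cells at 1 × 10^4 cells/well in DMEM with 0.3% FBS, 1% penicillin/streptomycin and 1% DMSO. After 24 h, serially diluted compound was added for a further 24 h. Cells were infected with A/WSN/33 at 250 IU/well for 20 h at 37 °C. Supernatant was replaced with 25 μM MUNANA in 33 mM MES, pH 6.5, for 45 min at 30 °C. Reaction stopped with glycine pH 10.5/25% ethanol; fluorescence read at ex 355/em 460 nm. EC50 averaged over n ≥ 2.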
# [3] = test system: A549; assay: Drug metabolism in human A549 cells assessed as nucleoside triphosphate formation at 50 uM after 24 hrs by LC-MS/Ms analysis; format: ADME, cell-based; details: a549, 24 h, BLD = below limit of detection
# [4] = Inhibition of human rhinovirus 16 RNA-dependent RNA polymerase assessed as inhibition of [3H]UTP incorporation using HCV 5'-untranslated region RNA template incubated for 2.5 hrs by radiometric assay; design: species or system rhinovirus A16
# [5] = test system: Tni; assay: (§2) Binding affinity to recombinant Influenza A virus A/chicken/Nanchang/3-120/01(H3N2) RNA polymerase subunit C-terminal TAP/His6-tagged PA/PB1/PB2 expressed in Tni cells assessed as compound incorporation by measuring 10 to 14-mer product formation using 5'-pApG/14-nucleotide RNA with C as nucleotide as primer/template at 100 uM after 30 mins in presence of [alpha-33P]CTP by PAGE analysis; format: cell-based
# [6] = Inhibition of HCV NS5B RNA-dependent RNA polymerase assessed as inhibition of [3H]CTP incorporation using HCV 5'-untranslated region RNA template incubated for 2 hrs; design: species or system Hepacivirus hominis
# [7] = Inhibition of recombinant human Norovirus GII.4 RNA-dependent RNA polymerase expressed in Escherichia coli assessed as inhibition of [3H]UTP incorporation using HCV 5'-untranslated region RNA template incubated for 2.5 hrs by radiometric assay
# [8] = test system: Tni; assay: as §2, with “measuring” for “measuring 10 to”, “with U” for “with C”; format: cell-based
# [9] = test system: MDCK; assay: Prodrug conversion in MDCK cells assessed as ((2R,3S,4R,5S)-5-(2-carbamoyl-3-fluoropyridin-4-yl)-3,4-dihydroxytetrahydrofuran-2-yl)methyl tetrahydrogen triphosphate level per million cells at 50 uM after 24 hrs by LC-MS/Ms analysis; format: ADME, cell-based, Canis lupus familiaris; details: dog
# [10] = Prodrug conversion in NHBE cells assessed as ((2R,3S,4R,5S)-5-(2-carbamoyl-3-fluoropyridin-4-yl)-3,4-dihydroxytetrahydrofuran-2-yl)methyl tetrahydrogen triphosphate level per million cells at 50 uM after 24 hrs by LC-MS/Ms analysis; format: ADME, cell-based; details: human
# [11] = test system: A549; assay: Prodrug conversion in human A549 cells assessed as ((2R,3S,4R,5S)-5-(2-carbamoyl-3-fluoropyridin-4-yl)-3,4-dihydroxytetrahydrofuran-2-yl)methyl tetrahydrogen triphosphate level per million cells at 50 uM after 24 hrs by LC-MS/Ms analysis; format: ADME, cell-based; details: a549, 24 h
# [12] = test system: A549; assay: Prodrug conversion in human A549 cells assessed as ((2R,3S,4R,5S)-5-(2-carbamoyl-3-fluoropyridin-4-yl)-3,4-dihydroxytetrahydrofuran-2-yl)methyl dihydrogen phosphate level per million cells at 50 uM after 24 hrs by LC-MS/Ms analysis; format: ADME, cell-based; details: a549, 24 h
# [13] = Prodrug conversion in NHBE cells assessed as ((2R,3S,4R,5S)-5-(2-carbamoyl-3-fluoropyridin-4-yl)-3,4-dihydroxytetrahydrofuran-2-yl)methyl dihydrogen phosphate level per million cells at 50 uM after 24 hrs by LC-MS/Ms analysis; format: ADME, cell-based; details: human
# [14] = test system: Influenza A virus; assay: Antiviral activity against Influenza A virus infected in MDCK cells; format: functional, organism-based; procedure, shortened: as §1
# [15] = test system: MDCK; assay: Prodrug conversion in MDCK cells assessed as ((2R,3S,4R,5S)-5-(2-carbamoyl-3-fluoropyridin-4-yl)-3,4-dihydroxytetrahydrofuran-2-yl)methyl dihydrogen phosphate level per million cells at 50 uM after 24 hrs by LC-MS/Ms analysis; format: ADME, cell-based, Canis lupus familiaris; details: dog
# [16] = test system: Influenza A virus; assay: Antiviral activity against Influenza A virus A/WSN/33(H1N1) infected in human A549 cells; format: functional, organism-based; details: A/WSN/1933(H1N1)
# [17] = test system: Lung; assay: Prodrug conversion in Balb/c mouse assessed as ((2R,3S,4R,5S)-5-(2-carbamoyl-3-fluoropyridin-4-yl)-3,4-dihydroxytetrahydrofuran-2-yl)methyl tetrahydrogen triphosphate level in lung at 2 mg/kg, iv measured at 0.25 hrs post dose by LC-MS/MS analysis; format: ADME, organism-based; details: in vivo
# Procedure, shortened: (§3)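 Female Balb/c mice (N = 2), fasted overnight, given the prodrug IV at 2 mg/kg in 10% DMSO/60% PEG400/30% water. Under isoflurane anaesthesia, blood sampled at 0.25 and 2 h post dose. Parent nucleoside measured in blood; monophosphate and triphosphate measured in lung.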
# [18] = test system: Blood; assay: Prodrug conversion in Balb/c mouse assessed as 4-((2S,3R,4S,5R)-3,4-dihydroxy-5-(hydroxymethyl)tetrahydrofuran-2-yl)-3-fluoropicolinamide level in blood at 2 mg/kg, iv measured at 0.25 hrs post dose by LC-MS/MS analysis; format: ADME, organism-based; details: in vivo; procedure, shortened: as §3
# [19] = test system: Lung; assay: Prodrug conversion in Balb/c mouse assessed as ((2R,3S,4R,5S)-5-(2-carbamoyl-3-fluoropyridin-4-yl)-3,4-dihydroxytetrahydrofuran-2-yl)methyl dihydrogen phosphate level in lung at 2 mg/kg, iv measured at 2 hrs post dose by LC-MS/MS analysis; format: ADME, organism-based; details: in vivo; procedure, shortened: as §3
# [20] = test system: Lung; assay: Prodrug conversion in Balb/c mouse assessed as ((2R,3S,4R,5S)-5-(2-carbamoyl-3-fluoropyridin-4-yl)-3,4-dihydroxytetrahydrofuran-2-yl)methyl dihydrogen phosphate level in lung at 2 mg/kg, iv measured at 0.25 hrs post dose by LC-MS/MS analysis; format: ADME, organism-based; details: in vivo; procedure, shortened: as §3
# [21] = test system: Influenza A virus; assay: Antiviral activity against Influenza A virus A/WSN/33(H1N1) infected in NHBE cells; format: functional, organism-based; details: A/WSN/1933(H1N1)
# [22] = test system: Lung; assay: Prodrug conversion in Balb/c mouse assessed as ((2R,3S,4R,5S)-5-(2-carbamoyl-3-fluoropyridin-4-yl)-3,4-dihydroxytetrahydrofuran-2-yl)methyl tetrahydrogen triphosphate level in lung at 2 mg/kg, iv measured at 2 hrs post dose by LC-MS/MS analysis; format: ADME, organism-based; details: in vivo, BLD = below limit of detection; procedure, shortened: as §3
# [23] = test system: Blood; assay: Prodrug conversion in Balb/c mouse assessed as 4-((2S,3R,4S,5R)-3,4-dihydroxy-5-(hydroxymethyl)tetrahydrofuran-2-yl)-3-fluoropicolinamide level in blood at 2 mg/kg, iv measured at 2 hrs post dose by LC-MS/MS analysis; format: ADME, organism-based; details: in vivo; procedure, shortened: as §3
# [24] = test system: MDCK; assay: Drug metabolism in MDCK cells assessed as ((2R,3S,4R,5S)-5-(2-carbamoyl-3-fluoropyridin-4-yl)-3,4-dihydroxytetrahydrofuran-2-yl)methyl tetrahydrogen triphosphate level per million cells at 50 uM after 24 hrs by LC-MS/Ms analysis; format: ADME, cell-based, Canis lupus familiaris; details: dog
# [25] = test system: A549; assay: Drug metabolism in human A549 cells assessed as ((2R,3S,4R,5S)-5-(2-carbamoyl-3-fluoropyridin-4-yl)-3,4-dihydroxytetrahydrofuran-2-yl)methyl dihydrogen phosphate level per million cells at 50 uM after 24 hrs by LC-MS/Ms analysis; format: ADME, cell-based; details: a549, 24 h
# [26] = test system: A549; assay: Drug metabolism in human A549 cells assessed as ((2R,3S,4R,5S)-5-(2-carbamoyl-3-fluoropyridin-4-yl)-3,4-dihydroxytetrahydrofuran-2-yl)methyl tetrahydrogen triphosphate level per million cells at 50 uM after 24 hrs by LC-MS/Ms analysis; format: ADME, cell-based; details: a549, 24 h
# [27] = test system: MDCK; assay: Drug metabolism in MDCK cells assessed as ((2R,3S,4R,5S)-5-(2-carbamoyl-3-fluoropyridin-4-yl)-3,4-dihydroxytetrahydrofuran-2-yl)methyl dihydrogen phosphate level per million cells at 50 uM after 24 hrs by LC-MS/Ms analysis; format: ADME, cell-based, Canis lupus familiaris; details: dog
# [28] = Drug metabolism in NHBE cells assessed as ((2R,3S,4R,5S)-5-(2-carbamoyl-3-fluoropyridin-4-yl)-3,4-dihydroxytetrahydrofuran-2-yl)methyl tetrahydrogen triphosphate level per million cells at 50 uM after 24 hrs by LC-MS/Ms analysis; format: ADME, cell-based; details: human
# [29] = Drug metabolism in NHBE cells assessed as ((2R,3S,4R,5S)-5-(2-carbamoyl-3-fluoropyridin-4-yl)-3,4-dihydroxytetrahydrofuran-2-yl)methyl dihydrogen phosphate level per million cells at 50 uM after 24 hrs by LC-MS/Ms analysis; format: ADME, cell-based; details: human
compound,measurement,setting,value
C#Cc1c([C@@H]2O[C@H](CO)[C@@H](O)[C@H]2O)ccnc1C(N)=O,CC50 at 10 min,[1],98 µM
same,EC50,[2],36 µM
NC(=O)c1nc(F)cnc1O [FAVIPIRAVIR],CC50 at 10 min,[1],> 400 µM
same,EC50,[2],2.7 µM
NC(=O)c1nccc([C@@H]2O[C@](F)(CO)[C@@H](O)[C@H]2O)c1F,CC50 at 10 min,[1],185 µM
same,Drug metabolism,[3],BLD
same,EC50,[2],98 µM
NC(=O)c1nccc([C@@H]2O[C@H](CO)[C@@H](O)[C@H]2O)n1,CC50 at 10 min,[1],> 200 µM
same,Drug metabolism,[3],BLD
same,EC50,[2],8.7 µM
COc1c(C(N)=O)ccnc1[C@@H]1O[C@H](CO)[C@@H](O)[C@H]1O,CC50 at 10 min,[1],207 µM
same,EC50,[2],88 µM
NC(=O)c1cc([C@@H]2O[C@H](CO)[C@@H](O)[C@H]2O)ccn1,Drug metabolism,[3],BLD
NC(=O)c1nccc([C@@H]2O[C@H](CO)[C@@H](O)[C@H]2O)c1O,CC50 at 10 min,[1],2 µM
same,EC50,[2],1.3 µM
NC(=O)c1nccc([C@@H]2O[C@H](COP(=O)(O)OP(=O)(O)OP(=O)(O)O)[C@@H](O)[C@H]2O)c1F,IC50,[4],4 µM
same,Activity,[5],Active
same,IC50,[6],5.3 µM
same,IC50,[7],3.5 µM
same,Activity,[8],Active
C[C@H](NP(=O)(OC[C@H]1O[C@@H](c2ccnc(C(N)=O)c2F)[C@H](O)[C@@H]1O)Oc1ccccc1)C(=O)CC1CCCCC1 (some centres not stated),Drug metabolism,[9]; BLD = below limit of detection,BLD
same,Drug metabolism,[10]; BLD = below limit of detection,BLD
same,Drug metabolism,[11]; BLD = below limit of detection,BLD
same,Drug metabolism,[12],59.5 pmol
same,Drug metabolism,[13],42.6 pmol
same,EC50,[14],129 µM
same,Drug metabolism,[15],44.7 pmol
same,EC50,[16],74.1 µM
same,EC50,[2],129 µM
Cn1cc([C@@H]2O[C@H](CO)[C@@H](O)[C@H]2O)c(=O)c(C(N)=O)n1,CC50 at 10 min,[1],291 µM
same,Drug metabolism,[3],BLD
same,EC50,[2],91 µM
NC(=O)c1nccc([C@@H]2O[C@H](CO)[C@@H](O)[C@H]2F)c1F,CC50 at 10 min,[1],306 µM
same,EC50,[2],87 µM
CC(C)(C)C(=O)OCOP(=O)(OCOC(=O)C(C)(C)C)OC[C@H]1O[C@@H](c2ccnc(C(N)=O)c2F)[C@H](O)[C@@H]1O,Drug metabolism,[9],179 pmol
same,Drug metabolism,[10],7.22 pmol
same,Drug metabolism,[11],5 pmol
same,Drug metabolism,[12],74 pmol
same,Drug metabolism,[13],113 pmol
same,EC50,[14],5.8 µM
same,Drug metabolism,[17],< 60 nM
same,Drug metabolism,[18],1436 nM
same,Drug metabolism,[19],792 nM
same,Drug metabolism,[20],1764 nM
same,Drug metabolism,[15],248 pmol
same,EC50,[16],34.7 µM
same,CC50 at 10 min,[1],> 400 µM
same,EC50,[21],57.5 µM
same,Drug metabolism,[22],BLD
same,Drug metabolism,[23],422 nM
same,EC50,[2],5.8 µM
C=Cc1c([C@@H]2O[C@H](CO)[C@@H](O)[C@H]2O)ccnc1C(N)=O,CC50 at 10 min,[1],152 µM
same,EC50,[2],58 µM
NC(=O)c1nccc([C@@H]2O[C@H](CO)[C@@H](O)[C@H]2O)c1Cl,Drug metabolism,[3],BLD
NC(=O)c1nc(F)cn([C@@H]2O[C@H](CO)[C@@H](O)[C@H]2O)c1=O,CC50 at 10 min,[1],> 400 µM
same,EC50,[2],2.2 µM
NC(=O)c1nccc([C@@H]2O[C@H](CO)[C@@H](O)[C@H]2O)c1F,Drug metabolism,[24],192 pmol
same,Drug metabolism,[25],41 pmol
same,EC50,[14],1.9 µM
same,Drug metabolism,[26],11.6 pmol
same,EC50,[16],52 µM
same,CC50 at 10 min,[1],> 400 µM
same,EC50,[21],29.5 µM
same,Drug metabolism,[27],48.5 pmol
same,Drug metabolism,[28],21.6 pmol
same,Drug metabolism,[29],262 pmol
same,EC50,[2],1.9 µM
